In data set [1] the test system is FcεRI expression by LAD2 mast cells. The data set is described as follows: FcεRI surface expression by flow cytometry, LAD2 mast cells. It is filed as cell-based, human. The settings on record: for Effect of antagonist on SP-mediated downregulation of FcεRI: LAD2, antagonist 0.1 μM 30 min pretreatment.
The test system of data set [2] is FcεRI α, β and γ subunit mRNA in LAD2 mast cells. The data set is described as follows: Quantitative real-time PCR of FcεRI α, β and γ subunit mRNA. It is filed as cell-based, human. The settings on record: LAD2, 1 μg/ml SP, after at least 8 h of incubation, vs untreated control, n=3. In outline:
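LAD2 cells received 1 μg/ml SP or PBS for varying times. Total RNA was column-isolated, and 5 μg was reverse-transcribed with random hexamers. Real-time PCR used 50 ng cDNA per reaction, run in triplicate for 40 cycles. Subunit mRNA was normalized to GAPDH and expressed as percent of PBS-treated cells at each time point. n=3.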

Data set [3] has as its system CysLT production by LAD2 mast cells. The data set is described as follows: ELISA for CysLT production. It is filed as cell-based, human. The note with it: for Effect of SP on CysLT production: LAD2, SP 10 μg/ml, anti-IgE 3 h.
The test system of data set [4] is IgE binding by LAD2 mast cells. The data set is described as follows: Cell surface IgE binding by flow cytometry. It is filed as cell-based, human. The settings on record: SP 24 h, sensitized with IgE 1-100 ng/ml 30 min, anti-IgE FITC, n=5. An outline of the steps: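 LAD2 human mast cells (StemPro-34 SFM, 10 ng/ml SCF) were incubated 24 h with SP, then sensitized for 30 min with IgE at 1-100 ng/ml. Bound IgE was stained with anti-IgE-FITC (5 μg/ml) for 30 min on ice and read by flow cytometry as MFI.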

Data set [5] concerns LAD2 mast cells. Nature of the data set: Degranulation assay. It is filed as cell-based, human.
The test system of data set [6] is LAD2 mast cells. The settings on record: ref Kulka et al., 2008; cited from earlier work.
The next data set has as its system mast cell tryptase. The data set is described as follows: Tryptase activity assay. The settings on record: supernatants of SP-activated LAD2, BAPNA substrate, n=3. It is filed as biochemical, human. In outline: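 Washed LAD2 cells were left untreated or activated with SP (1 μg/ml) for 3 h. Cell-free supernatants were exposed to SBTI for 30 min, then mixed with 0.8 mM BAPNA solution in 0.1 M Tris/1 M glycerol, pH 7.8, and incubated 4 h at 37 °C. Nitroaniline was read at 410 nm. Activity was expressed relative to supernatants from SP-stimulated cells without inhibitor. n=3.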

“Also recorded” adds a separate entry of the source. Read-outs that look alike come from different tables or passages of the source. Bounds are passed on as bounds.

On to substance P [SP], for which, in data set [1] (LAD2 (discussion statement)), the “Lowest SP concentration leading to clear down-regulation of FcεRI” value was 1 µM and the “Time within which SP reduced IgE receptors” value is no more than 30 min. For the same molecule, the “Downregulation of FcεRI expression” value in data set [1] (LAD2, 1 μg/ml SP, 24 h) is “approximately 30%”. For the same molecule, in data set [1] (LAD2, 10 μg/ml SP (highest concentration tested), 24 h), the “Reduction of FcεRI expression” value is roughly 70%. For the same molecule, the “Reduction in FcεRI protein expression compared to untreated cells” value in data set [1] (LAD2, 10 μg/ml SP, 2 h) is 50%. The “IC50 of SP for downregulation of FcεRI surface expression” value in data set [1] (LAD2, in the absence of IgE, SP 24 h, flow cytometry, n=3) came to 5.2 µg/mL. For the same molecule, in the data set on human mast cells, the “Effect on mast cell viability” value was “no effect on mast cell viability”. In addition, the “Effect on expression of FcεRI α, β and γ subunit mRNA” value in data set [2] is on record as “significantly inhibited”. Besides, the “Effect of SP on CysLT production” value in data set [3] (sensitized with 50 ng/ml IgE) is recorded as “significantly inhibited CysLT production”. Besides, in data set [3] (sensitized with 100 ng/ml IgE), the “Effect of SP on CysLT production” value is on record as “did not significantly affect CysLT production”. For the same molecule, the “Effect of SP pretreatment on IgE/anti-IgE-induced CysLT production” value in data set [3] (LAD2, SP 24 h, sensitized with IgE, activated with anti-IgE 3 h, ELISA, n=3) is reported as “significantly less CysLT”. Besides, the “Direct activation of CysLT production” value in data set [3] (mast cells, SP alone) is reported as “does not activate mast cells to produce cysteinyl leukotrienes”. The “IgE binding of SP-treated LAD2 vs untreated controls” value in data set [4] is recorded as “bound less IgE”.
With vasoactive intestinal peptide [VIP], in the data set on human mast cells, the “Effect on mast cell viability” value was “no effect on mast cell viability”.
For the molecule `O=C(O)CN(CCN(CC(=O)O)CC(=O)O)CC(=O)O` [EDTA], in data set [1], the “Effect on SP-mediated downregulation of FcεRI” value is reported as “blocked the SP-mediated downregulation of FcεRI”. Further, the “Effect on SP-induced degranulation” value in the data set on LAD2 mast cells [5] is listed as “blocked SP-induced degranulation”.
Take SP(4–11) [SP(4–11) [D-Pro4 D-Trp7.9]]: in data set [1] (LAD2, 30 min pretreatment, then 1 μg/ml SP 24 h), the “Concentration that blocked the SP-mediated downregulation of FcεRI expression” value was found to be 0.1 µM. In addition, in data set [1] (then 1 μg/ml SP 24 h), the “Effect of antagonist on SP-mediated downregulation of FcεRI” value is listed as “blocked SP-mediated downregulation of FcεRI expression”. In addition, the “Concentration at which SP(4–11) abrogated the SP effect on FcεRI expression” value in data set [1] (discussion statement) was 1 µg/mL.
Pertussis toxin: the “Effect on SP-mediated downregulation of FcεRI” value in data set [1] (Pertussis toxin pretreatment 2 h, then 1 μg/ml SP 24 h, n=3) is “selectively blocked SP-mediated downregulation of FcεRI”.
Consider spantide I, for which the “Effect of antagonist on SP-mediated downregulation of FcεRI” value in data set [1] (then 1 μg/ml SP 24 h) is given as “did not have any effect”. Besides, the “Effect on SP-mediated degranulation in mast cells” value in the data set on LAD2 mast cells [6] was “fails to inhibit SP-mediated degranulation”.

B1: soybean trypsin inhibitor (protein, UniProt P01070 25-205, looked up)
Trypsin inhibitor A: DFVLDNEGNPLENGGTYYILSDITAFGGIRAAPTGNERCPLTVVQSRNELDKGIGTIISSPYRIRFIAEGHPLSLKFDSFAVIMLCVGIPTEWSVVEDLPEGPAVKIGENKDAMDGWFRLERVSDDEFNNYKLVFCPQQAEDDKCGDIGISIDHDDGTRRLVVSKNKPLVVQFQKLDKESL
In the case of B1, in data set [1] (LAD2, 100 μg/ml SBTI five minutes prior to 1 or 10 μg/ml SP, 24 h), the “Effect on SP-mediated downregulation of FcεRI” value was “did not affect SP-mediated downregulation of FcεRI”. The “Effect on SP-induced degranulation” value in the data set with LAD2 mast cells [5] (LAD2, pretreatment before activation with SP, β-hexosaminidase release) is listed as “did not affect LAD2 cell degranulation”. The “Effect on activity of tryptase released by SP activation” value in the data set with mast cell tryptase is given as “able to block the activity of tryptase; also recorded: completely blocked the proteolytic activity of tryptase”.
